Reference: ChEMBL document CHEMBL3351710, “Synthesis of novel thiadiazolotriazin-4-ones and study of their mosquito-larvicidal and antibacterial properties” (Eur J Med Chem, 2014)
Converted amounts (≈) assume the structure as drawn.

Legend:
Staphylococcus aureus [1] = experiment: Antibacterial activity against Staphylococcus aureus MTCC-7443 assessed as zone of inhibition at 1 ug/ml; assay type: functional; conditions: read-out: DIZ
Procedure, shortened: (§1)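 Disc diffusion on Nutrient Agar. Strains were first grown on NA for 24 h at 37 °C, then spread as a lawn. Compounds were dissolved in DMSO. Sterile 6 mm discs were saturated with test solution, dried under laminar flow and placed on the inoculated plates. Plates were incubated at 37 °C for 18–24 h, and clear-zone diameters were measured.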

Anopheles stephensi [2] = experiment: Larvicidal activity against Anopheles stephensi late III or early IV instar larvae assessed as mortality after 24 hrs relative to untreated control; assay type: functional
Procedure, shortened: (§2)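 25 late III/early IV instar larvae in 250 mL water per beaker, exposed to a range of concentrations; a negative control ran with each set and malathion served as reference insecticide. Mortality was scored after 24 h in triplicate per sample. LC50 with 95% confidence limits was derived by Abbott's formula and log probit analysis.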

Anopheles stephensi [3] = experiment: Larvicidal activity against Anopheles stephensi late III or early IV instar larvae assessed as mortality after 24 hrs; assay type: functional; conditions: for LC50: Anopheles stephensi, iv, 24 h; procedure, shortened: as §2
Escherichia coli [4] = experiment: Antibacterial activity against Escherichia coli MTCC-725 assessed as zone of inhibition at 1 ug/ml; assay type: functional; conditions: read-out: DIZ; procedure, shortened: as §1
Bacillus subtilis [5] = experiment: Antibacterial activity against Bacillus subtilis MTCC-441 assessed as zone of inhibition at 1 ug/ml; assay type: functional; conditions: read-out: DIZ; procedure, shortened: as §1
Aeromonas hydrophila [6] = experiment: Antibacterial activity against Aeromonas hydrophila MTCC-1739 assessed as zone of inhibition at 1 ug/ml; assay type: functional; conditions: read-out: DIZ; procedure, shortened: as §1
Escherichia coli [7] = experiment: Antibacterial activity against Escherichia coli MTCC-725 assessed as zone of inhibition at 10 ug/disc; assay type: functional; conditions: read-out: DIZ; procedure, shortened: as §1
Bacillus subtilis [8] = experiment: Antibacterial activity against Bacillus subtilis MTCC-441 assessed as zone of inhibition at 10 ug/disc; assay type: functional; conditions: read-out: DIZ; procedure, shortened: as §1
Staphylococcus aureus [9] = experiment: Antibacterial activity against Staphylococcus aureus MTCC-7443 assessed as zone of inhibition at 10 ug/disc; assay type: functional; conditions: read-out: DIZ; procedure, shortened: as §1
Aeromonas hydrophila [10] = experiment: Antibacterial activity against Aeromonas hydrophila MTCC-1739 assessed as zone of inhibition at 10 ug/disc; assay type: functional; conditions: read-out: DIZ; procedure, shortened: as §1
Mus musculus = experiment: Toxicity in po dosed Swiss albino mouse after 72 hrs; assay type: organism-based; conditions: in vivo

Row | Compound | zone of inhibition at 1 µg/mL (Staphylococcus aureus [1]) | Ratio (Anopheles stephensi [2]) | LC90 (Anopheles stephensi [3]) | LC50 (Anopheles stephensi [3]) | zone of inhibition at 1 µg/mL (Escherichia coli [4]) | zone of inhibition at 1 µg/mL (Bacillus subtilis [5]) | zone of inhibition at 1 µg/mL (Aeromonas hydrophila [6]) | zone of inhibition at 10 µg/disc (Escherichia coli [7]) | zone of inhibition at 10 µg/disc (Bacillus subtilis [8]) | zone of inhibition at 10 µg/disc (Staphylococcus aureus [9]) | zone of inhibition at 10 µg/disc (Aeromonas hydrophila [10]) | MLD (Mus musculus)
1 | CC(C)(C)c1nnc2sc(COc3ccccc3)nn2c1=O | 12.3 mm | 0.11 | 120.98 µg/mL (≈ 382 µM) | 79.2 µg/mL (≈ 250 µM) | 10.9 mm | – | – | – | – | – | – | –
2 | CC(C)(C)c1nnc2sc(COc3ccc(Cl)cc3Cl)nn2c1=O | 10.8 mm | 0.18 | 73.2 µg/mL (≈ 190 µM) | 48.7 µg/mL (≈ 126 µM) | – | 12.9 mm | 9.7 mm | – | – | – | – | –
3 | Cc1cccc(C)c1OCc1nn2c(=O)c(C(C)(C)C)nnc2s1 | – | 0.11 | 115.2 µg/mL (≈ 334 µM) | 103 µg/mL (≈ 298 µM) | 11.4 mm | 9.8 mm | 10.4 mm | – | – | – | – | –
4 | Cc1cc(Cl)ccc1OCc1nn2c(=O)c(C(C)(C)C)nnc2s1 | 12.6 mm | 0.17 | 71.45 µg/mL (≈ 196 µM) | 49.3 µg/mL (≈ 135 µM) | 18.9 mm | – | 19.6 mm | – | – | – | – | –
5 | CN[C@@H]1[C@H](O[C@H]2[C@H](O[C@H]3[C@H](O)[C@@H](O)[C@H](N=C(N)N)[C@@H](O)[C@@H]3N=C(N)N)O[C@@H](C)[C@]2(O)C=O)O[C@@H](CO)[C@H](O)[C@H]1O [STREPTOMYCIN] | – | – | – | – | – | – | – | 26.3 mm | 33.6 mm | 31.5 mm | 22.4 mm | –
6 | CC(C)(C)c1nnc2sc(COc3ccc(I)cc3)nn2c1=O | – | 0.11 | 124.77 µg/mL (≈ 282 µM) | 77.5 µg/mL (≈ 175 µM) | – | 11.9 mm | – | – | – | – | – | –
7 | COc1ccccc1OCc1nn2c(=O)c(C(C)(C)C)nnc2s1 | 21.7 mm | 0.34 | 37.78 µg/mL (≈ 109 µM) | 25.7 µg/mL (≈ 74.2 µM) | 15.6 mm | 19.2 mm | 13.9 mm | – | – | – | – | –
8 | CC(C)(C)c1nnc2sc(COc3ccc(Cl)cc3)nn2c1=O | – | 0.14 | 90.45 µg/mL (≈ 258 µM) | 61.3 µg/mL (≈ 175 µM) | 13.9 mm | 11.2 mm | 12.5 mm | – | – | – | – | –
9 | CC(C)(C)c1nnc2sc(COc3ccccc3[N+](=O)[O-])nn2c1=O | 19.8 mm | 0.12 | 105.04 µg/mL (≈ 291 µM) | 70.5 µg/mL (≈ 195 µM) | 11.7 mm | 16.8 mm | 9.6 mm | – | – | – | – | –
10 | CC(C)(C)c1nnc2sc(COc3ccc(O)cc3)nn2c1=O | 11.7 mm | 0.4 | 32.11 µg/mL (≈ 96.6 µM) | 21.7 µg/mL (≈ 65.3 µM) | 14.3 mm | – | 10.5 mm | – | – | – | – | 1.36 g/kg
11 | CCOC(=O)CC(SP(=S)(OC)OC)C(=O)OCC (configuration not stated) [MALATHION] | – | – | 12.01 µg/mL (≈ 36.4 µM) | 8.7 µg/mL (≈ 26.3 µM) | – | – | – | – | – | – | – | –
12 | CC(C)(C)c1nnc2sc(COc3cc(Cl)c(Cl)cc3Cl)nn2c1=O | 22.4 mm | 0.11 | 115.05 µg/mL (≈ 274 µM) | 81.6 µg/mL (≈ 194 µM) | 16.5 mm | 19.3 mm | 17.5 mm | – | – | – | – | –
13 | Cc1cc(C)c(C)c(OCc2nn3c(=O)c(C(C)(C)C)nnc3s2)c1 | 17.6 mm | 0.29 | 45.05 µg/mL (≈ 126 µM) | 39.8 µg/mL (≈ 111 µM) | 18.9 mm | 15.6 mm | 15.6 mm | – | – | – | – | –
14 | CC(C)(C)c1nnc2sc(C(C)(C)Oc3ccc(Cl)cc3)nn2c1=O | 19.6 mm | 0.15 | 87.49 µg/mL (≈ 231 µM) | 55.2 µg/mL (≈ 146 µM) | 21.1 mm | 18.4 mm | 22.4 mm | – | – | – | – | 2.26 g/kg
15 | CC(C)(C)c1nnc2sc(COc3ccccc3Cl)nn2c1=O | 16.6 mm | 0.12 | 113.57 µg/mL (≈ 324 µM) | 72.8 µg/mL (≈ 208 µM) | 19.5 mm | 18.9 mm | 16.5 mm | – | – | – | – | –
16 | CC(=O)c1ccc(OCc2nn3c(=O)c(C(C)(C)C)nnc3s2)cc1 | 18.7 mm | 0.1 | 135.9 µg/mL (≈ 379 µM) | 86.6 µg/mL (≈ 242 µM) | 22.7 mm | 25.7 mm | 19.3 mm | – | – | – | – | 1.82 g/kg
